Measured values taken from ChEMBL document CHEMBL1914423, “New imidazo[2,1-b]thiazole derivatives: synthesis, in vitro anticancer evaluation, and in silico studies” (Eur J Med Chem, 2011).

What was measured:
Format in all cases: functional
RPMI-8226 = assay: Anticancer activity against human RPMI8226 cells after 48 hrs by SRB assay; details: RPMI-8226, 48 h
[1] = Anticancer activity against human Hs 578T cells after 48 hrs by SRB assay
Method in brief: (§1)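 NCI five-dose screen. Cells in RPMI 1640 with 5% FBS and 2 mM L-glutamine, seeded at 5000–40,000 cells/well according to doubling time, then pre-incubated 24 h at 37 °C in 5% CO2. Drugs dissolved in DMSO, five concentrations by 10-fold or 1/2-log dilution. Cells fixed with TCA, SRB-stained, A515 read. IC50 solved from [(Ti−Tz)/(C−Tz)]×100 = 50.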

LOX IMVI = assay: Anticancer activity against human LOXIMVI cells after 48 hrs by SRB assay; method in brief: as §1
NCI-H322M = assay: Anticancer activity against human NCI-H322M cells after 48 hrs by SRB assay
UACC-257 = assay: Anticancer activity against human UACC257 cells after 48 hrs by SRB assay; details: UACC-257, 48 h
Method in brief: (§2)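 NCI-60 five-dose mode: cells in RPMI 1640 with 5% FBS and 2 mM glutamine, plated at 5000–40,000 cells/well, and preincubated 24 h, with time-zero plates TCA-fixed. Drug given at five concentrations (10-fold or ½-log serial dilutions). Cold TCA fixation 60 min at 4 °C, SRB stain, Tris solubilization, A515. IC50 taken where [(Ti−Tz)/(C−Tz)]×100 = 50.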

MDA-MB-435 = assay: Anticancer activity against human MDA-MB-435 cells after 48 hrs by SRB assay; details: MDA-MB-435, 48 h; method in brief: as §1
NCI/ADR-RES = assay: Anticancer activity against human NCI/ADR-RES cells after 48 hrs by SRB assay
SF-295 = assay: Anticancer activity against human SF295 cells after 48 hrs by SRB assay; details: SF-295, 48 h
NCI-H460 = assay: Anticancer activity against human NCI-H460 cells after 48 hrs by SRB assay; details: NCI-H460, 48 h
KM12 = assay: Anticancer activity against human KM12 cells after 48 hrs by SRB assay; details: KM12, 48 h; method in brief: as §1
MOLT-4 = assay: Anticancer activity against human MOLT4 cells after 48 hrs by SRB assay; details: MOLT-4, 48 h
NCI-H23 = assay: Anticancer activity against human NCI-H23 cells after 48 hrs by SRB assay; details: NCI-H23, 48 h
CAKI-1 = assay: Anticancer activity against human Caki1 cells after 48 hrs by SRB assay; details: CAKI-1, 48 h; method in brief: as §1
DU-145 = assay: Anticancer activity against human DU145 cells after 48 hrs by SRB assay; details: DU-145, 48 h; method in brief: as §1
Malme-3M = assay: Anticancer activity against human MALME-3M cells after 48 hrs by SRB assay; method in brief: as §1
HOP-62 = assay: Anticancer activity against human HOP62 cells after 48 hrs by SRB assay; details: HOP-62, 48 h; method in brief: as §1
K562 = assay: Anticancer activity against human K562 cells after 48 hrs by SRB assay; details: K562, 48 h; method in brief: as §1
COLO 205 = assay: Anticancer activity against human COLO205 cells after 48 hrs by SRB assay; details: COLO 205, 48 h; method in brief: as §1
T47D = assay: Anticancer activity against human T47D cells after 48 hrs by SRB assay; method in brief: as §2
SF-539 = assay: Anticancer activity against human SF539 cells after 48 hrs by SRB assay; details: SF-539, 48 h
MDA-MB-468 = assay: Anticancer activity against human MDA-MB-468 cells after 48 hrs by SRB assay; details: MDA-MB-468, 48 h
HT-29 = assay: Anticancer activity against human HT-29 cells after 48 hrs by SRB assay; details: HT-29, 48 h; method in brief: as §1
SK-MEL-5 = assay: Anticancer activity against human SK-MEL-5 cells after 48 hrs by SRB assay; details: SK-MEL-5, 48 h
HCT-15 = assay: Anticancer activity against human HCT15 cells after 48 hrs by SRB assay; details: HCT-15, 48 h; method in brief: as §1
SF-268 = assay: Anticancer activity against human SF268 cells after 48 hrs by SRB assay; details: SF-268, 48 h
CCRF-CEM = assay: Anticancer activity against human CCRF-CEM cells after 48 hrs by SRB assay; method in brief: as §1
SR = assay: Anticancer activity against human SR cells after 48 hrs by SRB assay; method in brief: as §2
TK-10 = assay: Anticancer activity against human TK10 cells after 48 hrs by SRB assay; details: TK-10, 48 h; method in brief: as §2
SN12C = assay: Anticancer activity against human SN12C cells after 48 hrs by SRB assay
M14 = assay: Anticancer activity against human M14 cells after 48 hrs by SRB assay; details: M14, 48 h; method in brief: as §1
[2] = read-out: LC50 (the source's name)

O=C(NCCNc1nccc(-c2c(-c3cccc(O)c3)nc3sccn23)n1)c1ccccc1O
GI50 (RPMI-8226): 3.55 µM
LC50 (RPMI-8226): > 100 µM
TGI (RPMI-8226): > 100 µM
GI50 [1]: 2960 nM
TGI [1]: 26.9 µM
CC50 [1, 2]: > 100 µM
GI50 (LOX IMVI): 335 nM
TGI (LOX IMVI): 16.4 µM
CC50 (LOX IMVI; [2]): 75.1 µM
GI50 (NCI-H322M): 4.6 µM
TGI (NCI-H322M): 18.5 µM
CC50 (NCI-H322M; [2]): 66.6 µM
GI50 (UACC-257): 6.41 µM
TGI (UACC-257): 73.6 µM
CC50 (UACC-257; [2]): > 100 µM
GI50 (MDA-MB-435): 1220 nM
TGI (MDA-MB-435): 3.54 µM
CC50 (MDA-MB-435; [2]): 10.6 µM
GI50 (NCI/ADR-RES): 5.05 µM
TGI (NCI/ADR-RES): 68.5 µM
CC50 (NCI/ADR-RES; [2]): > 100 µM
GI50 (SF-295): 7.69 µM
TGI (SF-295): 27.2 µM
CC50 (SF-295; [2]): 83.9 µM
GI50 (NCI-H460): 7.88 µM
LC50 (NCI-H460): > 100 µM
TGI (NCI-H460): 31 µM
GI50 (KM12): 6.38 µM
TGI (KM12): 27.3 µM
CC50 (KM12; [2]): > 100 µM
GI50 (MOLT-4): 2970 nM
TGI (MOLT-4): 21.7 µM
CC50 (MOLT-4; [2]): > 100 µM
GI50 (NCI-H23): 11.5 µM
LC50 (50% lethal concentration) (NCI-H23): > 100 µM
TGI (NCI-H23): 67.7 µM
GI50 (CAKI-1): 3.71 µM
TGI (CAKI-1): 55.6 µM
CC50 (CAKI-1; [2]): > 100 µM
GI50 (DU-145): 5.22 µM
TGI (DU-145): 43.3 µM
CC50 (DU-145; [2]): > 100 µM
GI50 (Malme-3M): 433 nM
TGI (Malme-3M): 11.8 µM
CC50 (Malme-3M; [2]): 45.1 µM
GI50 (HOP-62): 3.59 µM
LC50 (concentration killing 50% of starting cells) (HOP-62): > 100 µM
TGI (HOP-62): 32.5 µM
GI50 (K562): 6.06 µM
TGI (K562): > 100 µM
CC50 (K562; [2]): > 100 µM
GI50 (COLO 205): 5.58 µM
TGI (COLO 205): 20.9 µM
CC50 (COLO 205; [2]): 66.1 µM
GI50 (T47D): 2950 nM
TGI (T47D): 20 µM
CC50 (T47D; [2]): > 100 µM
GI50 (SF-539): 11.9 µM
TGI (SF-539): > 100 µM
CC50 (SF-539; [2]): > 100 µM
GI50 (MDA-MB-468): 2300 nM
TGI (MDA-MB-468): 18.2 µM
CC50 (MDA-MB-468; [2]): > 100 µM
GI50 (HT-29): 4.22 µM
TGI (HT-29): 15.3 µM
CC50 (HT-29; [2]): 40.8 µM
GI50 (SK-MEL-5): 4.57 µM
TGI (SK-MEL-5): 53.3 µM
CC50 (SK-MEL-5; [2]): > 100 µM
GI50 (HCT-15): 3.83 µM
TGI (HCT-15): 24.5 µM
CC50 (HCT-15; [2]): > 100 µM
GI50 (SF-268): 3.59 µM
TGI (SF-268): 24.9 µM
CC50 (SF-268; [2]): > 100 µM
GI50 (CCRF-CEM): 3.43 µM
TGI (CCRF-CEM): > 100 µM
CC50 (CCRF-CEM; [2]): > 100 µM
GI50 (SR): 5.94 µM
TGI (SR): > 100 µM
CC50 (SR; [2]): > 100 µM
GI50 (TK-10): 11.6 µM
TGI (TK-10): 52.2 µM
CC50 (TK-10; [2]): > 100 µM
GI50 (SN12C): 2840 nM
TGI (SN12C): 74.9 µM
CC50 (SN12C; [2]): > 100 µM
GI50 (M14): 683 nM
TGI (M14): 39 µM
CC50 (M14; [2]): > 100 µM
